# T cell modulator: T cell immune modulators affecting CD8 T cell-vesicle binding. 2C CD8+ T cell-vesicle binding, flow cytometry; active compounds read low. response (vesicle binding), % at 7 µM. 330,000 compounds, 0.068% hits. AID 2052;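 active means response, share of CD8 T cells binding vesicles, and their 90th percentile fluorescence all below set limits, cut at about 80% in these data, passing the limit was not always enough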;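 further: values below 100% mean blocked vesicle binding to the CD8+ T cells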
#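 Test system: purified 2C TCR transgenic mouse naive CD8+ T cells. Probe or stimulus: QL9-peptide-loaded Drosophila micro-vesicles bearing Ld, ICAM-1 and B7-1. Incubation: binding step 1.5 h, 37 °C, antibody labelling 20 min, ice. Measured by: flow cytometry of vesicle-bound cells.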
# Vif inh: HIV Vif inhibition. 340,000 compounds, 0.35% hits. HEK293T cells, Vif self-association by quenched fluorescence, imaging, 24 h. inhibition, % at 7.49 µM; in the data active means inhibition above about 50%, passing the limit was not always enough; inconclusive means no clear call, values can overlap the other calls; inactive means below about 31%
# Myeloid diff MLP: compounds promoting myeloid differentiation; ER-HoxA9 myeloid progenitors, lysozyme-GFP differentiation, flow cytometry; calls only at 10 µM; 360,000 compounds, 1% hits; AID 624256;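 active means normalized GFP-positive differentiation at or above the plate's own cutoff, the solvent-only control mean plus 3 SD; inconclusive means no clear call, values can overlap the other calls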;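 further: cells exposed to compound for four days before flow analysis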
# DSG3 Ab inh: inhibitors of pemphigus antibody binding to human desmoglein-3 | binding (percent of control), % at 10 µM | DSG3-coupled beads, scFv-anti-DSG3-GFP binding, flow cytometry; active compounds read low | P32926 | 310,000 compounds, 0.48% hits | AID 588358;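 active means binding more than 3 SD below its plate's average and above zero; inconclusive means below that plate limit but binding exactly zero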;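 further: hits lower antibody fragment binding to DSG3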
# Target sequence (P32926 whole entry, looked up, the tested form may be a part): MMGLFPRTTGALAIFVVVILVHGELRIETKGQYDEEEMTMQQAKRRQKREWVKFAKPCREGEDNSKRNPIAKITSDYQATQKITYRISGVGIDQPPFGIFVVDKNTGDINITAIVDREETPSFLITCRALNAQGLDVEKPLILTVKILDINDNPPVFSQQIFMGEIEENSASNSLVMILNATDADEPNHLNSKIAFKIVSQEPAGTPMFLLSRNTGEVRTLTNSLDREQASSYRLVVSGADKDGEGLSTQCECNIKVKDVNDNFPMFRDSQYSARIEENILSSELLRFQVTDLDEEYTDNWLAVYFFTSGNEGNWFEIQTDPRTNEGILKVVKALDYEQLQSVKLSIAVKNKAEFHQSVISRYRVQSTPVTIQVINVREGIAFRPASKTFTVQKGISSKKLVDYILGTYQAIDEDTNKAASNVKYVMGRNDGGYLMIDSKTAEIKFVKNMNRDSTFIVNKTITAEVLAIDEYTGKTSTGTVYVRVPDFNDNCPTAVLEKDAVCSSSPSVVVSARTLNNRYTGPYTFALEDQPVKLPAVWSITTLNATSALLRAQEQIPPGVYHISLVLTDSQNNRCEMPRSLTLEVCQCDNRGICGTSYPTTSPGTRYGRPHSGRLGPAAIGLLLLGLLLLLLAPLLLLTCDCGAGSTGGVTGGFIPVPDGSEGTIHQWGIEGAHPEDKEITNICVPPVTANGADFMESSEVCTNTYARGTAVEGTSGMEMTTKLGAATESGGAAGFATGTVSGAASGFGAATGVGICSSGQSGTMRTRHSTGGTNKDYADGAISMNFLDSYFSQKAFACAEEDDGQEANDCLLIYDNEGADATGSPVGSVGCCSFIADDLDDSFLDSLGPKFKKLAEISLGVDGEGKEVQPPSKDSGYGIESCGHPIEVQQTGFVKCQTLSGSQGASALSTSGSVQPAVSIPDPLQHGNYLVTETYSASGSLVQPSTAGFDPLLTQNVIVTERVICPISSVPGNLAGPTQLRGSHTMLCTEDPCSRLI
# * marks the source's active call; other numbers are inactive results; i = inactive; ? = inconclusive; . = no result given; + = active, no number. In the library only some 1.7% were active in any assay of this set; here they are far more common.
SMILES,T cell modulator,Vif inh,Myeloid diff MLP,DSG3 Ab inh
Cc1ccc(CC2(c3ccccc3)NC(=O)NC2=O)cc1 (stereo unspecified),.,-6.9,i,94.6
Cc1cc(NS(=O)(=O)c2cn(C)nc2C)no1,191.7,7.3,+,.
N#Cc1c(SCC(=O)Nc2nncs2)sc2c(O)cc(=O)[nH]c12,207.3,-3.9,i,107.6
CCOC(=O)/C=C1\SCC(=O)N1CC(=O)NCCOC,158.9,-7.7,i,100.6
O=C(Cn1c(=O)sc2ccccc21)NCc1ccccn1,267.1,2.5,+,104.5
CCc1ccc(NC(=O)COC(=O)c2nc3nc(C)cc(C)n3n2)cc1,i,-2.1,i,98.0
CC(C)(C)c1cc(C(=O)Nc2ccccc2)ccn1,191.0,-0.3,i,97.6
Cc1ccsc1/C=C/C1=Cc2c(sc(NC(=O)CSc3n[nH]c(N)n3)c2C#N)C(C)(C)C1,156.4,17.6,i,70.3*
CC(C)C(OC(=O)c1nsc(Cl)c1Cl)C(=O)NC1CCCCC1 (stereo unspecified),201.6,5.6,i,89.6
COc1cc(C)ccc1S(=O)(=O)NC(=O)C1(C)CCN1C(=O)Cc1ccc(Cl)cc1Cl (stereo unspecified),.,-3.5,+,.
Cn1c(=O)c2c(nc(NCCc3ccccc3)n2Cc2ccc(F)cc2)n(C)c1=O,810.4,-16.6,i,98.9
CCOC(=O)[C@]12CCC=C1N(Cc1ccc(Cl)cc1Cl)C(=O)[C@H](CC(=O)NCc1cccs1)C2,.,.,i,.
Cc1ccccc1NC(=O)Nc1nc2ccc(S(C)(=O)=O)cc2s1,184.1,4.2,i,73.8*
c1ccc(Cc2cc[n+](Cc3ccccn3)cc2)cc1,802.5,-4.1,+,110.8
NNC(=O)c1sc2cc(C(F)(F)F)cnc2c1-c1cccs1,207.1,-3.3,+,102.4
CCc1ccc(C(=O)Nc2ccc(S(=O)(=O)Nc3nc(C)cc(C)n3)cc2)o1,149.4,-4.1,i,35.5*
Cc1nc(SCc2c(F)cccc2Cl)c2c(=O)n(C)c(=O)n(C)c2n1,417.1,8.4,+,84.5
COc1ccc(CNC(=O)C2=CC(c3ccc(OC)cc3)=NS(=O)(=O)N2C)cc1,488.5,.,i,89.2
Cc1cccc(S(=O)(=O)NC(=O)C2(C)CCN2C(=O)Cc2ccccc2)c1 (stereo unspecified),.,-0.8,i,.
Cc1cc(C)c2c(c1)NC(C(=O)O)C1CC=CC21 (stereo unspecified),75.7,13.3,+,102.0
COc1ccc(Nc2ncnc3c2cnn3-c2cccc(C)c2)cc1OC,.,.,i,34.2*
CC(C)NCCOc1cccc(Br)c1,295.1,55.9*,i,97.1
CCc1nc2ccc(C(=O)NCCCN3CCCC3=O)cn2c1N(CC)CCOC,.,8.6,i,.
Cc1ccccc1-c1ccc2c(c1)O[C@H](CN(C)C(=O)C1CC1)[C@@H](C)CN([C@@H](C)CO)S2(=O)=O,.,4.2,i,.
CCOc1cc(CNc2ccccc2)cc(Br)c1OCC(=O)NC(C)(C)C,386.8,-7.5,i,102.0
SMILES,T cell modulator,Vif inh,Myeloid diff MLP,DSG3 Ab inh
Cc1ccc(N(C(=O)Cn2nnc(-c3ccccc3F)n2)C(C(=O)NC2CCCC2)c2ccncc2)cc1 (stereo unspecified),105.0,-4.3,i,98.5
CCOc1ccc(-c2c(C(=O)N/N=C/c3ccc(OC)cc3)nnn2-c2nonc2N)cc1,7.5*,5.8,i,76.7
COc1cc(/C=C(/C#N)C(=O)NC(C)c2ccccc2)cc(OC)c1O (stereo unspecified),180.6,54.0*,i,113.1
O=C1c2ccccc2C(c2nnnn2-c2ccc3c(c2)OCCO3)N1CCc1ccccc1F (stereo unspecified),.,.,i,.
CCN1CCc2c(sc(NC(=S)NC(=O)c3ccc(Cl)cc3)c2C(N)=O)C1,570.3,50.8*,+,123.4
CCOc1ccc(CN(C)C(=O)[C@H](Cc2ccccc2)NC(=O)OCc2ccccc2)cc1OC,644.7,-4.1,+,.
CCOC(=O)Cc1csc(NC(=O)CCCc2ccccc2)n1,0.0*,2.2,i,120.0
Cc1[nH]c2ccccc2c1/C=C/C(=O)c1ccccc1,185.1,-12.6,+,142.8
Cc1ccc(S(=O)(=O)N2CCOCC2)cc1NC(=O)Nc1ccc([N+](=O)[O-])cc1,161.2,8.3,i,98.4

# Bioassay records as filed in PubChem.
